Assay results as given in ChEMBL document CHEMBL4043283, “Discovery and Preclinical Development of IIIM-290, an Orally Active Potent Cyclin-Dependent Kinase Inhibitor” (J Med Chem, 2018).

Key:
MIA PaCa-2 [1] = assay: Cell cycle arrest in human MIAPaCa2 cells assessed as accumulation at G1 phase at 2 uM after 24 hrs by propidium iodide staining-based flow cytometric method (reference value: 36%); format: functional
MIA PaCa-2 [2] = assay: Cell cycle arrest in human MIAPaCa2 cells assessed as accumulation at S phase at 2 uM after 24 hrs by propidium iodide staining-based flow cytometric method (reference value: 33%); format: functional
MIA PaCa-2 [3] = assay: Cell cycle arrest in human MIAPaCa2 cells assessed as accumulation at G2 phase at 2 uM after 24 hrs by propidium iodide staining-based flow cytometric method (reference value: 30%); format: functional
MIA PaCa-2 [4] = assay: Induction of apoptosis in human MIAPaCa2 cells at 2 uM after 24 hrs by propidium iodide staining-based flow cytometric method relative to control; format: functional
[5] = target: CDK2/Cyclin A2 (Homo sapiens) (UniProt P24941+P20248); assay: Inhibition of CDK2/cyclin A (unknown origin) at 0.5 uM using histone H1 as substrate after 30 mins in presence of [33P]-gamma-ATP by filter binding assay relative to control; format: protein-complex assay
[6] = target: CDK9/cyclin T1 (Homo sapiens) (UniProt O60563+P50750); assay: Inhibition of CDK9/cyclin T1 (unknown origin) at 0.5 uM using YSPTSPSYSPTSPSYSPTSPKKK as substrate after 30 mins in presence of [33P]-gamma-ATP by filter binding assay relative to control; format: protein-complex assay
HL-60 [7] = assay: Growth inhibition of human HL60 cells at 10 uM after 48 hrs by MTT assay relative to control; format: functional; conditions: HL-60, 48 h, read-out: GI
Method in brief: (§1)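 Single-concentration primary screen at 10 μM by MTT assay. Cells were NCI-sourced cancer lines grown in appropriate medium at 37 °C, 95% humidity, 5% CO2. Growth inhibition is expressed relative to control.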

PC-3 [8] = assay: Growth inhibition of human PC3 cells at 10 uM after 48 hrs by MTT assay relative to control; format: functional; conditions: PC-3, 48 h, read-out: GI; method in brief: as §1
MIA PaCa-2 [9] = assay: Growth inhibition of human MIAPaCa2 cells at 10 uM after 48 hrs by MTT assay relative to control; format: functional; conditions: MIA PaCa-2, 48 h, read-out: GI; method in brief: as §1
MCF7 [10] = assay: Growth inhibition of human MCF7 cells at 10 uM after 48 hrs by MTT assay relative to control; format: functional; conditions: MCF7, 48 h, read-out: GI; method in brief: as §1
Caco-2 [11] = assay: Growth inhibition of human Caco2 cells at 10 uM after 48 hrs by MTT assay relative to control; format: functional; conditions: Caco-2, 48 h, read-out: GI; method in brief: as §1
CDK2/Cyclin A2 = CDK2/Cyclin A2 (Homo sapiens, UniProt P24941); assay: Inhibition of CDK2/cyclin A (unknown origin) using histone H1 as substrate after 30 mins in presence of [33P]-gamma-ATP by filter binding assay; format: protein-complex assay
CDK9/cyclin T1 = CDK9/cyclin T1 (Homo sapiens, UniProt P50750); assay: Inhibition of CDK9/cyclin T1 (unknown origin) using YSPTSPSYSPTSPSYSPTSPKKK as substrate after 30 mins in presence of [33P]-gamma-ATP by filter binding assay; format: protein-complex assay
Sequence of CDK9/cyclin T1 (O60563 whole entry): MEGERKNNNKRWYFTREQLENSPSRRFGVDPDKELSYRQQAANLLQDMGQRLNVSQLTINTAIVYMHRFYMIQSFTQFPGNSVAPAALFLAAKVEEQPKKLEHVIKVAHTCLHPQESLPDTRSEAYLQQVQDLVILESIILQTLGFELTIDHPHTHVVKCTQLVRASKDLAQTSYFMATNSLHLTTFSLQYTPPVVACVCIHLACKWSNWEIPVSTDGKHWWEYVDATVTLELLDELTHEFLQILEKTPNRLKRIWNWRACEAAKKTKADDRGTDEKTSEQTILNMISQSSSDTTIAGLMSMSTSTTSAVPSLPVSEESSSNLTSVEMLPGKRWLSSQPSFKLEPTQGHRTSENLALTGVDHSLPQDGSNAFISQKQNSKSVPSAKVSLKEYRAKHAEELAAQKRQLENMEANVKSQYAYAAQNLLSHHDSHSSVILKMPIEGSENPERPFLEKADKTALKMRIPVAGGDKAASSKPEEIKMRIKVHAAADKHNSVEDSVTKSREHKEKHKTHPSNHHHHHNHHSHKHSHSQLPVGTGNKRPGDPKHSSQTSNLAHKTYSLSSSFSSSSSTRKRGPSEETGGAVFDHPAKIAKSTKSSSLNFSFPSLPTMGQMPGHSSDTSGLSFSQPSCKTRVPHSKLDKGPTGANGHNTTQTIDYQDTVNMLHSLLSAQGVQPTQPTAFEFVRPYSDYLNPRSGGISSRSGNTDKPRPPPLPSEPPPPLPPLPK
Sequence of CDK9/cyclin T1 (P50750 whole entry): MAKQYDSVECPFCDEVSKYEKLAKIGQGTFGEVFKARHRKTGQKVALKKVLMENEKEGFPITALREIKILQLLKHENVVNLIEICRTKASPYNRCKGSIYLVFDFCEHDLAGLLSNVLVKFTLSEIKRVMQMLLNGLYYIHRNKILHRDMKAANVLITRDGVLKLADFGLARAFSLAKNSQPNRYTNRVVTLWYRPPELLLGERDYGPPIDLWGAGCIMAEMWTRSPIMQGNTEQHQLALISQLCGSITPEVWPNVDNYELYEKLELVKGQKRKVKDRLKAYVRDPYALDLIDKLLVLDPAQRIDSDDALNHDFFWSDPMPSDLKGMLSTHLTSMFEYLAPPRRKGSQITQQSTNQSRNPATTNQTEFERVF

HL-60 [12] = assay: Growth inhibition of human HL60 cells after 48 hrs by MTT assay; format: functional; conditions: HL-60, 48 h
Method in brief: (§2)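 Cancer cell lines sourced from the National Cancer Institute (USA). Cells kept in appropriate growth medium at 37 °C, 95% humidity, 5% CO2. Antiproliferation read by tetrazolium (MTT) assay. GI50 values were determined only for compounds selected after an initial single-concentration screen.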

PC-3 [13] = assay: Growth inhibition of human PC3 cells after 48 hrs by MTT assay; format: functional; conditions: PC-3, 48 h; method in brief: as §2
MIA PaCa-2 [14] = assay: Growth inhibition of human MIAPaCa2 cells after 48 hrs by MTT assay; format: functional; conditions: MIA PaCa-2, 48 h; method in brief: as §2
MCF7 [15] = assay: Growth inhibition of human MCF7 cells after 48 hrs by MTT assay; format: functional; conditions: MCF7, 48 h; method in brief: as §2
Caco-2 [16] = assay: Growth inhibition of human Caco2 cells after 48 hrs by MTT assay; format: functional; conditions: Caco-2, 48 h; method in brief: as §2
Homo sapiens = species: Homo sapiens; assay: Selectivity ratio of IC50 for CDK2/cyclin A (unknown origin) to IC50 for CDK9/cyclin T1 (unknown origin)

| inhibition [5] | inhibition [6] | IC50 (CDK2/Cyclin A2) | IC50 (CDK9/cyclin T1) | GI50 (HL-60 [12]) | GI50 (PC-3 [13]) | GI50 (MIA PaCa-2 [14]) | GI50 (MCF7 [15]) | GI50 (Caco-2 [16]) | Ratio IC50 (Homo sapiens) | Compound | Activity (MIA PaCa-2 [1]) | Activity (MIA PaCa-2 [2]) | Activity (MIA PaCa-2 [3]) | Activity (MIA PaCa-2 [4]) | inhibition of growth at 10 µM (HL-60 [7]) | inhibition of growth at 10 µM (PC-3 [8]) | inhibition of growth at 10 µM (MIA PaCa-2 [9]) | inhibition of growth at 10 µM (MCF7 [10]) | inhibition of growth at 10 µM (Caco-2 [11]) |
| --- | --- | --- | --- | --- | --- | --- | --- | --- | --- | --- | --- | --- | --- | --- | --- | --- | --- | --- | --- |
|  |  |  |  |  |  |  |  |  |  | CC[C@@]1(O)C(=O)OCc2c1cc1n(c2=O)Cc2cc3ccccc3nc2-1 [CAMPTOTHECIN] | 42% | 26% | 31% | 3.3% |  |  |  |  |  |
| 10% | 75% | 1.41 µM | 0.16 µM | 9 µM | 17 µM | 8 µM | 9 µM | 9 µM | 10 | CN1CC[C@H](c2c(O)cc(O)c3c(=O)cc(/C=C/c4ccccc4Cl)oc23)[C@H](O)C1 |  |  |  |  | 61% | 22% | 59% | 63% | 65% |
| 5% | 53% | 3 µM | 0.28 µM | 20 µM | 10 µM | 10 µM | 2 µM | 9 µM | 10 | CN1CC[C@H](c2c(O)cc(O)c3c(=O)cc(/C=C/c4cccc(Cl)c4)oc23)[C@H](O)C1 |  |  |  |  | 35% | 53% | 52% | 82% | 55% |
| 42% | 92% | 0.608 µM | 0.0115 µM | 3 µM | 2 µM | 1 µM | 8 µM | 8 µM | 52 | CN1CC[C@H](c2c(O)cc(O)c3c(=O)cc(/C=C/c4c(F)c(F)c(F)c(F)c4F)oc23)[C@H](O)C1 |  |  |  |  | 80% | 82% | 89% | 64% | 59% |
| 2% | 71% | 3.3 µM | 0.31 µM | 8 µM | 31 µM | 2 µM | 49 µM | 5.6 µM | 10 | CN1CC[C@H](c2c(O)cc(O)c3c(=O)cc(/C=C/c4ccc(Cl)cc4)oc23)[C@H](O)C1 |  |  |  |  | 58% | 12% | 88% | 10% | 70% |
